In brackets after ≈: the same amount, converted by molar mass.
What was measured:
[1] = Biodistribution of 67Ga complexes in naive mice; type: in vivo; conditions: naive female CBJ mice (n = 3), intravenous, 0.8–1.2 MBq, 1 h p.i.
Summary of the method: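 Naive female CBJ mice (8–10 weeks) received 0.8–1.2 MBq of 67Ga complex via tail-vein catheter. The complex was formed from 67GaCl3 (derived from 67Ga-citrate) and ligand in HEPES at pH 7.4, with labelling checked by radio-HPLC. A 67Ga-citrate group was also dosed. At 1 h p.i. mice were killed, organs harvested and gamma-counted (% ID/g), and urine metabolites analysed by radio-HPLC.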

E. coli AN193 = assay: MIC assay in E. coli AN193; type: cell-based, Escherichia coli; conditions: E. coli AN193 carrying a mutation of the FhuA gene; compared with wt E. coli K12
K. pneumoniae CRE-11 = assay: Growth inhibition; type: cell-based, Klebsiella pneumoniae; conditions: for MIC90: Klebsiella pneumoniae, CRE11, 18 h, read-out: MIC90 K. pneumoniae CRE-11
Summary of the method: (§1)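 Broth microdilution in cation-adjusted Mueller–Hinton II broth made iron-deficient with 2,2′-bipyridine. Test compound stock was 0.3 mM in sterile water, with concentration verified by ICP-OES/UV–vis. Serial dilutions gave a final range of 0.3 × 10−4 to 1.56 × 10−12 M, with diluted inoculum added. Ciprofloxacin served as comparator. Incubation was 18 h at 37 °C with absorbance read. MIC was the lowest concentration giving ≥90% growth inhibition relative to negative-control wells.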

E. coli K12 [2] = assay: Challenge MIC assay in E. coli with 100-fold excess Fe-siderophore; type: cell-based, Escherichia coli; conditions: for MIC90: Escherichia coli, K12, 18 h, read-out: MIC90 (+DP, +100× Fe siderophore)
E. coli K12 [3] = assay: MIC assay in E. coli K12 in iron-deficient; type: cell-based; conditions: Escherichia coli, K12, 18 h, read-out: MIC90 (+DP)
P. aeruginosa PA01 = assay: Growth inhibition; type: cell-based, Pseudomonas aeruginosa; conditions: for MIC90: Pseudomonas aeruginosa, PA01, 18 h, read-out: MIC90 P. aeruginosa PA01
Summary of the method: as §1

S. aureus RN4220 = assay: Growth inhibition; type: cell-based, Staphylococcus aureus; conditions: for MIC90: Staphylococcus aureus, RN4220, 18 h, read-out: MIC90 S. aureus RN4220
[4] = cited from earlier work

Compound | growth inhibitory activity in E. coli AN193 (in words) (E. coli AN193) | MIC90 (K. pneumoniae CRE-11) [µM] | MIC90 (E. coli K12 [2]) [µM] | MIC90 (E. coli K12 [3]) [µM] | MIC90 (P. aeruginosa PA01) [µM] | MIC90 (S. aureus RN4220) [µM] | further results
O=C([O-])CC(O)(CC(=O)[O-])C(=O)[O-].[67Ga+3] [^67Ga-citrate] | – | – | – | – | – | – | clearance route from biodistribution (in words) [1]: predominantly renal clearance
CC(=O)N(O)CCCCCNC(=O)CCC(=O)N(O)CCCCCNC(=O)CCC(=O)N(O)CCCCCNC(=O)CCC(=O)N1CCN(c2cc3c(cc2F)c(=O)c(C(=O)O)cn3C2CC2)CC1 [apo D1, 7-{4-[4-(5-{N-4-[5-(N-4-{5-[N-Acetyl-(hydroxyamino)]pentylamino}−4-oxobutyry(hydroxyamino))pentyl-amino]-4-oxobutyryl(hydroxyamino)}pentylamino)-4-oxobutyryl]-1-piperazinyl}−1-cyclopropyl-6-fluoro-4-oxo-1H-quinoline-3-carboxylic Acid] | retain comparable MIC values | – | – | – | – | – | –
CC(=O)N(O)CCCC(N)C(=O)NC(CCCN(O)C(C)=O)C(=O)NC(CCCN(O)C(C)=O)C(=O)NCCC(=O)N1CCN(c2cc3c(cc2F)c(=O)c(C(=O)O)cn3C2CC2)CC1 (centres unmarked) [apo D2, 7-[4-(3-{5-[N-Acetyl(hydroxyamino)]-2-{5-[N-acetyl(hydroxyamino)]-2-{5-[N-acetyl(hydroxyamino)]-2-aminovalerylamino}-valerylamino}valerylamino}propionyl)-1-piperazinyl]-1-cyclopropyl-6-fluoro-4-oxo-1H-quinoline-3-carboxylic Acid] | completely muted | > 100 | > 100 | 0.23 (≈ 0.211 µg/mL) | 7.5 (≈ 6.89 µg/mL) | 15 (≈ 13.8 µg/mL) | –
O=C(O)c1cn(C2CC2)c2cc(N3CCNCC3)c(F)cc2c1=O [ciprofloxacin] | – | 3.12 (≈ 1.03 µg/mL) | 0.23 (≈ 0.0762 µg/mL) | 0.2 (≈ 0.0663 µg/mL) | 0.94 (≈ 0.311 µg/mL) | 1.9 (≈ 0.63 µg/mL) | impact of 100× Fe–DFO or 100× Fe–LDFC on potency (in words) (E. coli K12 [2]; E. coli, challenge MIC assay): no impact
CC(=O)N(O)CCCCCNC(=O)CCC(=O)N(O)CCCCCNC(=O)CCC(=O)N(O)CCCCCN [desferrioxamine (DFO), desferrioxamine] | – | – | – | – | – | – | log Ka of the gallium complex [4]: 28.65
albomycin [Fe-D3 (albomycin)] | completely muted | – | – | – | – | – | MIC90 K. pneumoniae CRE-11 (K. pneumoniae CRE-11; carbapenem resistant K. pneumoniae CRE-11, iron-limiting conditions, 37 °C, 18 h): 0.00023 μM; growth inhibitory activity in K. pneumoniae (in words) (K. pneumoniae CRE-11; carbapenem resistant K. pneumoniae, iron-limiting conditions): exceptional potency; MIC90 P. aeruginosa PA01 (P. aeruginosa PA01; wild-type P. aeruginosa PA01, iron-limiting conditions, 37 °C, 18 h): >30 µM; MIC90 S. aureus RN4220 (S. aureus RN4220; wild-type S. aureus RN4220, iron-limiting conditions, 37 °C, 18 h): 0.94 µM

From PMC6943944 (Journal of medicinal chemistry, 2019)
